Dynein transport: inhibitors of GR-EGFP nuclear translocation, primary screen, dynein cargo transport inhibitor project, imaging, high-content, 3617.4 mouse cells; test concentration mostly 20 µM; stimulated with dexamethasone, 1 µM; stronger effect = lower value; AID 1381, 2008; z-score, hits read low; 220,000 compounds, 0.47% hits;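 active = plate z-score of nuclear minus cytoplasmic receptor signal below a set negative limit, without overly bright fluorescence or cell loss, cut at about -3.5 in these data, passing the limit was not always enough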;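 note: z-score of nuclear minus cytoplasmic ring GR-EGFP intensity difference per well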
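Schedule: 48 h induction, then 1 h compound, then 30 min agonist, 37 °C. Buffer or medium: tetracycline-free induction medium containing charcoal-stripped FBS. Reagent: 1.0 µM final dexamethasone stimulus. Evaluation: nuclear versus cytoplasmic GR-EGFP signal, averaged per well. Signal: high-content fluorescence imaging after fixation.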
UPR XBP1 act: activators of adaptive XBP1 UPR arm, primary screen, cell-based, CHO-XBP1 luciferase reporter, luminescence, uHTS. IRE1-XBP1 UPR activation; percent of tunicamycin response, DMSO as zero. activation, % at 20 µM. 330,000 compounds, 0.33% hits. AID 463104, 2010;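 active = versus positive control, 20 µM dose yields 30% or more activation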
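assay system = CHO-XBP1 luciferase reporter cells | amount = 1000 cells/well | buffer or medium = F12 plus 10% FBS | compound dosing = single point, 20 µM final compound, 1% DMSO | incubation = 16-18 h cell attachment at 37 °C, then 6 h compound exposure | detection = Steady-Glo luminescence read | controls = tunicamycin 10 µg/mL and vehicle-only wells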
CHOP UPR activ: activators of apoptotic CHOP UPR arm, primary screen, cell-based, CHO-CHOP luciferase reporter, luminescence, uHTS. UPR activation; percent of tunicamycin response over DMSO baseline. AID 449763, 2010. 330,000 compounds, 0.34% hits. activation, % at 10 µM;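 active = at 10 µM dose, activation of 40% or more, normalized to positive control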
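System: CHO-CHOP luciferase reporter cell line | Buffer or medium: F12 medium containing 10% fetal bovine serum | Doses: One dose, 10 µM in 0.5% DMSO | Times: 6 h compound exposure at 37 °C after overnight seeding | Signal: Luciferase luminescence | Read-out: % activation vs tunicamycin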
CHOP inhibitor: inhibitors of CHOP promoter induction, primary screen, cell-based, unfolded protein response, luciferase reporter | CHO-K1 CHOP-promoter luciferase, tunicamycin-induced, 15-18 h | inhibition, % at 10 µM | 220,000 compounds, 3.8% hits | AID 2732, 2010;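 active = compounds that reduced the stress-induced luciferase reporter signal by more than about 70% of percent inhibition, limit read from the data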
Beta2AR agonist: beta2AR agonists driving receptor internalization, primary screen, cell-based, FAP fluorogen, flow cytometry. Beta-2 adrenergic receptor (Homo sapiens), P07550. Am2.2-beta2AR cells. response, % (test concentration not listed). 340,000 compounds, 0.43% hits;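 active = response above a set limit, near 3 SD of response in nonfluorescent compounds, cut at about 42% in these data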
pCIP destab: p/CIP-EGFP fusion destabilizers, primary screen, fluorescence, F442A cells. Q05BA5. 16 h. decrease of EGFP signal, % at 10 µM. 290,000 compounds, 0.01% hits;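 active = EGFP signal decrease of at least 30% at 10 µM or well 3 SD below plate mean, unless failing retest; inactive = the rest, including hits failing retest or dose response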
Numbers stand for hits; 0 = inactive; - = not tested or not shown. The entries come from a sample that favours hits as a whole.

SMILES	Dynein transport	UPR XBP1 act	CHOP UPR activ	CHOP inhibitor	Beta2AR agonist	pCIP destab
COC(=O)C1(c2ccccc2)NC(c2ccc(O)cc2)C2C(=O)N(c3ccc4c(c3)OCO4)C(=O)C21 (stereo unspecified)	0	0	0	0	0	0
Cc1ccsc1-c1nc(-c2ccccc2)c(-c2ccccc2)[nH]1	0	0	0	82	0	0
CSc1nc(N)c2ncn([C@@H]3O[C@H](COP(=O)(O)OP(=O)(O)O)[C@H](O)C3O)c2n1 (stereo partly specified)	-	-	-	0	-	-
N#CC(C#N)=C(Nc1ccc(F)cc1)SCc1cccc(Br)c1	0	-	-	71	0	0
CN1C(=O)C2(OCC(C)([N+](=O)[O-])CO2)c2ccccc21 (stereo unspecified)	-	-	-	-	0	0
C=CCn1c(SCc2c(C)noc2C)nc2sc3c(c2c1=O)CCCC3	0	0	0	83	0	0
CC1=C(c2ccccc2)[N+](=O)C2(CCCC2)N1[O-]	0	0	0	0	0	0
Cc1nc(SCC(=O)Nc2nc3ccccc3s2)c(C#N)c(C)c1C	0	0	0	102.4	0	0
Clc1ccc(C2Nc3cccc4cccc(c34)N2)cc1	-	0	0	-	0	0
Cc1ccc(NS(=O)(=O)c2ccc(Cl)c(NC(=S)NC(=O)C3CCCCC3)c2)cc1Cl	0	0	0	95.6	0	0
O=C(CCN1CCc2ccccc2C(c2ccccc2)C1)c1ccc2c(c1)OCCO2 (stereo unspecified)	0	0	0	0	0	0
CN(C1=C(N2CCCCC2)C(=O)c2ccccc2C1=O)c1ccccc1	0	0	0	71.3	0	0
O=C(Nc1ccccc1C(=O)N1CCCC1)c1ccc(Cl)c([N+](=O)[O-])c1	0	0	0	0	0	0
CC1CC(C)CN(C(=O)COC(=O)c2nccnc2N)C1 (stereo unspecified)	-	0	0	-	0	-
COc1ccc(-c2nc(NC(=O)C3CCN(c4nc5ccccc5o4)CC3)sc2C)cc1	0	0	0	78.1	0	0
COc1ccc(-n2c(-c3ccc(Br)cc3)c[n+]3c2SC(C)C3)cc1 (stereo unspecified)	0	0	0	0	0	0
Cc1cc(C(=O)Nn2c(-c3ccc(Br)cc3)nc3ccccc3c2=O)ccc1[N+](=O)[O-]	0	0	0	91	0	0
Nc1ncnc2c1ncn2[C@@H]1O[C@H](CNS(=O)(=O)c2ccc3c(c2)CCN(C(=O)C(F)(F)F)C3)[C@@H](O)[C@H]1O	-	0	0	-	0	-
CCOC(=O)c1ccc(S(=O)(=O)NCC(c2ccc(N(C)C)cc2)c2c[nH]c3ccccc23)cc1 (stereo unspecified)	0	0	0	0	0	0
COc1ccc(-c2nc(CN3CCN(c4cc(C)nc(C)c4)CC3)c(C)o2)c2ccccc12	0	0	0	0	0	0
Cc1cc(C)nc(N2CCCC(C(=O)NCc3cccc(C(F)(F)F)c3)C2)n1 (stereo unspecified)	0	0	0	83	0	0
Cc1ccc(-c2noc(CN(C(=O)c3cccc(Br)c3)C(C)C)n2)cc1	0	0	0	71	0	0
CC(=O)c1nnn(-c2nc(N)nc(N(c3ccccc3)c3ccccc3)n2)c1C	0	0	0	0	0	0
Cc1cc(C)c(CSc2ncc(-c3ccc([N+](=O)[O-])cc3)[nH]2)c(C)c1	0	0	0	75	0	0
CCc1ccc(C2=NN(c3ccc(S(N)(=O)=O)cc3)C(c3ccc(F)cc3)C2)cc1 (stereo unspecified)	0	0	0	90	0	0
SMILES	Dynein transport	UPR XBP1 act	CHOP UPR activ	CHOP inhibitor	Beta2AR agonist	pCIP destab
CC(=O)NNC(=S)NC(=O)c1ccc(C)cc1	0	0	0	80	0	0
CCC(Sc1nnnn1-c1ccccc1)C(=O)Nc1nc2ccccc2s1 (stereo unspecified)	0	0	0	88.7	0	0
O=C(Nc1ccc(N2CCN(Cc3ccccc3F)CC2)cc1)c1ccc([N+](=O)[O-])o1	-	0	89.8	-	0	0
Cc1cc(C)cc(NC(=O)c2cccn2-c2ncc(C(F)(F)F)cc2Cl)c1	0	0	0	74	0	0
COc1ccc(C2CC(O)(c3ccccc3)Oc3cc(OC)ccc32)cc1 (stereo unspecified)	0	0	0	92	0	0
O=[N+]([O-])c1ccc(C(O)C[n+]2ccccc2)cc1 (stereo unspecified)	-	0	0	-	0	0
COc1ccc(C(=O)c2ccc(Cl)c([N+](=O)[O-])c2)cc1	0	0	0	0	47.8	0
CC(C)(C)c1csc(NC(=O)c2cccs2)n1	0	0	0	71.2	0	0
Cc1ccc(-c2noc(CN(C(=O)C(c3ccccc3)c3ccccc3)C(C)C)n2)cc1	0	0	0	0	0	0
CC(C)c1ccc(-c2nc(N3CCCCCC3)nc3n[nH]c(N)c23)cc1	0	0	0	80.4	0	0
O=C(OCCN1C(=O)c2cccc3c(N4CCOCC4)ccc(c23)C1=O)c1ccccc1Cl	0	-	-	0	0	0
Cn1nc(C(=O)N2CCN(c3ccccc3F)CC2)c2c1-c1ccccc1S(=O)(=O)C2	-	0	0	-	0	0
Cc1cccnc1NC(=O)c1cc2ccccc2oc1=O	0	0	0	90	0	0
CCC(=O)NC(=S)Nc1ccc(NC(=O)c2ccco2)c(OC)c1	0	0	0	0	0	0
CC(C)(C)NC(=O)CSc1nc2ccccc2n1-c1ccccc1	0	0	0	71	0	0
Cc1ccc(Cn2ccc(NC(=O)CCSc3nc(-c4ccco4)cc(C(F)(F)F)n3)n2)cc1	0	0	0	90	0	0
O=C(CSc1nnc(-c2ccc(O)cc2)o1)N1CCOCC1	0	0	0	0	0	0
Cc1ccc(C(=O)COC(=O)c2nc(Cl)ccc2Cl)cc1	-	0	0	-	0	-
Cc1cccc(CCNC(=O)c2cccc3c2C(=O)N(C2CCCCC2)C3)c1	-	0	0	-	0	0
CCCCC(=O)OCc1c(-c2cccc(OC)c2)ncc2ccccc12	-	0	0	-	0	-
O=C(Nc1ccc(N2CCCC2)c(Cl)c1)c1cccc(-c2cc3ccccc3oc2=O)c1	0	0	0	0	61.2	0
Cc1oc2ncnc(N)c2c1C	0	0	0	0	0	0
CCCS(=O)(=O)N1CCN(S(=O)(=O)c2ccccc2)CC1	0	0	0	0	0	0
COCCCNC(=O)c1ccc(-n2nc(C(F)(F)F)cc2-c2cccs2)cc1	0	0	0	0	0	0
Cc1cccc(OCC(=O)N/N=C/CC(C)c2ccccc2)c1C (stereo unspecified)	0	0	0	77	0	0
CCCc1nc(SCC(=O)N2CCc3ccccc32)c2c(C)c(C)sc2n1	0	0	0	0	-	0
C=CCN(CC=C)c1cnn(-c2nc3ccccc3[nH]2)c(=O)c1Cl	0	0	0	0	0	0
